Data: ChEMBL document CHEMBL4813987, “Membrane active 7-thiazoxime quinolones as novel DNA binding agents to decrease the genes expression and exert potent anti-methicillin-resistant Staphylococcus aureus activity” (Eur J Med Chem, 2021)
In brackets after ≈: the same amount, converted by molar mass. Activity calls are given as the source filed them. The calls are words filed in the database; no cut-off is given here.

Assays:
[1] = test system: Staphylococcus aureus; assay: Antibacterial activity against Staphylococcus aureus assessed as reduction in microbial growth by two fold microdilution method; type: functional
In short: (§1)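 MIC determined by the standard two-fold broth micro-dilution assay, with norfloxacin and ciprofloxacin as reference agents.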

[2] = test system: Enterococcus faecalis; assay: Antibacterial activity against Enterococcus faecalis assessed as reduction in microbial growth by two fold microdilution method; type: functional
[3] = test system: Pseudomonas aeruginosa; assay: Antibacterial activity against Pseudomonas aeruginosa ATCC 27853 assessed as reduction in microbial growth by two fold microdilution method; type: functional
[4] = test system: Staphylococcus aureus; assay: microbe, parasite or virus in culture
[5] = test system: Klebsiella pneumoniae; assay: Antibacterial activity against Klebsiella pneumonia in presence of (E)-1-cyclopropyl-6-fluoro-7-(4-(2-((2-methoxy-2-oxoethoxy)imino)-2-(thiazol-2-yl)ethyl)piperazin-1-yl)-4-oxo-1,4-dihydroquinoline-3-carboxylic acid (reference value: 2 ug/ml)
[6] = test system: Staphylococcus aureus; assay: microbe, parasite or virus in culture; conditions: ATCC 25923
[7] = test system: Staphylococcus aureus; assay: Antibacterial activity against Staphylococcus aureus ATCC 29213 assessed as reduction in microbial growth by two fold microdilution method; type: functional
[8] = test system: Klebsiella pneumoniae; assay: Antibacterial activity against Klebsiella pneumonia assessed as reduction in microbial growth by two fold microdilution method; type: functional
[9] = test system: Staphylococcus aureus; assay: Antibacterial activity against methicillin-resistant Staphylococcus aureus assessed as reduction in microbial growth by two fold microdilution method; type: functional; in short: as §1
[10] = test system: Staphylococcus aureus; assay: Antibacterial activity against Staphylococcus aureus ATCC 25923 assessed as reduction in microbial growth by two fold microdilution method; type: functional
[11] = test system: Staphylococcus aureus; assay: Potency index, ratio of norfloxacin MIC to test compound MIC for antibacterial activity against Staphylococcus aureus ATCC 29213 assessed as reduction in microbial growth by two fold microdilution method; type: functional
[12] = test system: Staphylococcus aureus; assay: Potency index, ratio of norfloxacin MIC to test compound MIC for antibacterial activity against methicillin-resistant Staphylococcus aureus assessed as reduction in microbial growth by two fold microdilution method; type: functional
[13] = test system: Escherichia coli; assay: Antibacterial activity against Escherichia coli assessed as reduction in microbial growth by two fold microdilution method; type: functional
[14] = test system: Pseudomonas aeruginosa; assay: Antibacterial activity against Pseudomonas aeruginosa assessed as reduction in microbial growth by two fold microdilution method; type: functional
[15] = test system: Escherichia coli; assay: Antibacterial activity against Escherichia coli ATCC 25922 assessed as reduction in microbial growth by two fold microdilution method; type: functional
[16] = test system: Acinetobacter baumannii; assay: Antibacterial activity against Acinetobacter baumannii assessed as reduction in microbial growth by two fold microdilution method; type: functional
[17] = test system: Staphylococcus aureus; assay: Antibacterial activity against methicillin-resistant Staphylococcus aureus assessed as reduction in bacterial growth at 50 to 300 ug/ml measured after 14 passages; type: functional, organism-based; conditions: dose 50-300 µg/ml
[18] = test system: DNA; assay: Binding affinity to methicillin-resistant Staphylococcus aureus DNA assessed as conformational changes in DNA duplex by UV spectroscopy; type: nucleic-acid assay
In short: (§2)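 Genomic DNA isolated from MRSA titrated with the compound. UV absorption spectra recorded in 1.0 cm quartz cells, and the binding constant derived from an equation and plot of the spectral data.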

[19] = test system: Staphylococcus aureus; assay: Antibacterial activity against Staphylococcus aureus ATCC 25923 in presence of ciprofloxacin (reference value: 0.25 ug/ml); type: functional
In short: (§3)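 MIC of the test compound and of ciprofloxacin determined alone and in combination against each strain. FIC index = (MIC of A combined / MIC of A alone) + (MIC of B combined / MIC of B alone). FIC index ≤0.5 scored synergy, >0.5–2 additivity, >2 antagonism.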

[20] = test system: Staphylococcus aureus; assay: Bactericidal activity against methicillin-resistant Staphylococcus aureus assessed as increase in sterilization rate at 2 ug/ml measured at 6 hrs by time kill assay; type: functional, organism-based; conditions: dose 2.0 µg/ml
In short: (§4)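 Time-kill kinetics: MRSA exposed to the compound at several concentrations, with ciprofloxacin as positive control. Sterilization rate followed over time up to 6 h.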

[21] = test system: Staphylococcus aureus; assay: Synergistic antibacterial activity against methicillin-resistant Staphylococcus aureus assessed as fractional inhibitory concentration index in presence of ciprofloxacin; type: functional; in short: as §3
[22] = target: T1, DNA gyrase (Staphylococcus aureus) (UniProt P0A0K8+P20831); assay: Binding affinity to DNA gyrase in methicillin-resistant Staphylococcus aureus assessed as decrease in mecA gene expression after 3 hrs by RT-PCR method
[23] = Hemolytic activity in human RBC incubated for 4 hrs by microscopic analysis relative to control; type: ADME, cell-based, Erythrocyte; conditions: red blood cells (erythrocytes), read-out: Activity
In short: (§5)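 Processed red blood cells incubated with various compound concentrations (multiples of MIC) for 4 h at 37 °C in PBS; 1% Triton X-100 as positive control, PBS blank, saline control; hemolysis rate determined and cell integrity inspected by microscopy.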

[24] = test system: Klebsiella pneumoniae; assay: Synergistic antibacterial activity against Klebsiella pneumonia assessed as fractional inhibitory concentration index in presence of ciprofloxacin; type: functional
[25] = test system: Staphylococcus aureus; assay: Bactericidal activity against methicillin-resistant Staphylococcus aureus assessed as increase in sterilization rate at 4 ug/ml measured at 4 hrs by time kill assay; type: functional, organism-based; conditions: dose 4.0 µg/ml; in short: as §4
[26] = Hemolytic activity in human RBC at 64 times MIC incubated for 4 hrs by microscopic analysis relative to control; type: ADME, cell-based, Erythrocyte; conditions: red blood cells (erythrocytes), read-out: Activity; in short: as §5
[27] = test system: Staphylococcus aureus; assay: Antibacterial activity against methicillin-resistant Staphylococcus aureus assessed as reduction in bacterial growth at 20 to 140 ug/ml measured after 16 passages; type: functional, organism-based; conditions: dose 20-140 µg/ml
[28] = test system: Cell membrane; assay: Induction of inner membrane permeabilization in methicillin-resistant Staphylococcus aureus assessed as decrease in fluorescence intensity at 4 times MIC measured by calcein-AM dye based fluorescence analysis
[29] = test system: Cell membrane; assay: Induction of inner membrane disruption in methicillin-resistant Staphylococcus aureus assessed as decrease in green fluorescence intensity at 4 times MIC measured by calcein-AM dye based fluorescence analysis
In short: (§6)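 MRSA treated at 1–4 × MIC and stained with propidium iodide and calcein-AM. Fluorescence intensity measured on a spectrofluorimeter. Dual-stain cells imaged by fluorescence microscopy, scoring red (PI) and green (calcein) cells.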

[30] = test system: Escherichia coli; assay: Synergistic antibacterial activity against Escherichia coli assessed as fractional inhibitory concentration index in presence of ciprofloxacin; type: functional
[31] = test system: Staphylococcus aureus; assay: Antibacterial activity against methicillin-resistant Staphylococcus aureus in presence of ciprofloxacin (reference value: 0.25 ug/ml); type: functional; in short: as §3
[32] = target: T1, DNA gyrase (Staphylococcus aureus); assay: Binding affinity to DNA gyrase in methicillin-resistant Staphylococcus aureus assessed as decrease in gyrB gene expression after 3 hrs by RT-PCR method
[33] = test system: Staphylococcus aureus; assay: Antibacterial activity against methicillin-resistant Staphylococcus aureus assessed as reduction in bacterial growth at 20 to 140 ug/ml measured after 16 passages in presence of ciprofloxacin; type: functional, organism-based; conditions: dose 20-140 µg/ml
[34] = test system: Cell membrane; assay: Induction of membrane depolarization in methicillin-resistant Staphylococcus aureus at MIC by DiSC35 dye-based fluorescence assay; conditions: TDE = time-dependent effect
In short: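 Cytoplasmic membrane potential of MRSA probed with the fluorescent dye diSC35. Cells treated at MIC, and fluorescence intensity recorded over time against untreated cells.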

[35] = test system: Erythrocyte; assay: Hemolytic activity in human RBC at 16 times MIC incubated for 4 hrs by microscopic analysis; type: ADME, cell-based; in short: as §5
[36] = test system: HEK-293T; assay: Cytotoxicity against human HEK293T cells assessed as increase in cell survival incubated for 24 hrs by MTT assay relative to control; type: cell-based
In short: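 LO2 hepatocytes and 293T cells exposed to compound for 24 h; viability by colorimetric MTT proliferation assay, expressed as survival rate versus untreated cells.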

[37] = test system: Cell membrane; assay: Induction of inner membrane permeabilization in methicillin-resistant Staphylococcus aureus by propidium iodide staining based fluorescence microscopic analysis; in short: as §6
[38] = test system: DNA; assay: Competitive binding affinity to methicillin-resistant Staphylococcus aureus DNA assessed as DNA intercalation by AO staining based assay; type: nucleic-acid assay
In short: (§7)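 Competitive displacement on MRSA DNA, recorded by fluorescence in 1.0 cm quartz cells. For the AO–DNA complex, emission at 537 nm followed with increasing compound concentration. For the DAPI–DNA complex, DAPI fluorescence followed with increasing compound concentration.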

[39] = test system: DNA; assay: Competitive binding affinity to methicillin-resistant Staphylococcus aureus DNA assessed as DNA intercalation by DAPI staining based assay; type: nucleic-acid assay; in short: as §7
[40] = target: T1, DNA gyrase (Staphylococcus aureus); assay: Binding affinity to DNA gyrase in methicillin-resistant Staphylococcus aureus assessed as decrease in femB gene expression after 3 hrs by RT-PCR method
[41] = test system: DNA; assay: Binding affinity to methicillin-resistant Staphylococcus aureus DNA assessed as compound-DNA complex formation by UV spectroscopy; type: nucleic-acid assay; in short: as §2
[42] = test system: DNA; assay: Binding affinity to methicillin-resistant Staphylococcus aureus DNA assessed as maximum absorbance peak at 260 nm by UV spectroscopy; type: nucleic-acid assay; in short: as §2
[43] = test system: Escherichia coli; assay: Antibacterial activity against Escherichia coli in presence of ciprofloxacin (reference value: 0.25 ug/ml); type: functional
[44] = test system: Cell membrane; assay: Induction of inner membrane disruption in methicillin-resistant Staphylococcus aureus assessed as increase in red fluorescence intensity at 4 times MIC measured by calcein-AM dye based fluorescence analysis; in short: as §6
[45] = test system: Staphylococcus aureus; assay: Additive antibacterial activity against Staphylococcus aureus ATCC 25923 assessed as fractional inhibitory concentration index in presence of ciprofloxacin; type: functional
[46] = test system: Klebsiella pneumoniae; assay: Antibacterial activity against Klebsiella pneumonia in presence of ciprofloxacin (reference value: 0.25 ug/ml); type: functional

T1 sequence (P0A0K8 2-644 limits assumed): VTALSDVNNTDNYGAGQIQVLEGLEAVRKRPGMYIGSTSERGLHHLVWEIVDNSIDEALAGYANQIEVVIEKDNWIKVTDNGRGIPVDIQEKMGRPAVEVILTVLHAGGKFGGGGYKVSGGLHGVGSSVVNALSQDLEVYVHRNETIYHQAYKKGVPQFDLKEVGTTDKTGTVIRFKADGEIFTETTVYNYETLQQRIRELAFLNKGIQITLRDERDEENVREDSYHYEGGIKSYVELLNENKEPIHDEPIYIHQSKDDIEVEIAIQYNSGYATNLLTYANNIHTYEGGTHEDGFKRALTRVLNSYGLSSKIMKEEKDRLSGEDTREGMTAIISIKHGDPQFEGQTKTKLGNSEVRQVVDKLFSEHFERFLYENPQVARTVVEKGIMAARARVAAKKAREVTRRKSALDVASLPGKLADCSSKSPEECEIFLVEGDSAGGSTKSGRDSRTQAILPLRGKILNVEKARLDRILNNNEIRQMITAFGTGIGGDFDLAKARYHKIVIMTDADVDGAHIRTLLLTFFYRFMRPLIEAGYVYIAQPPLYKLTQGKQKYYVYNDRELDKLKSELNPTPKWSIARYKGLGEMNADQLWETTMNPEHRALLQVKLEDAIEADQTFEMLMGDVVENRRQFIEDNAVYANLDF
T1 sequence (P20831 whole entry partner): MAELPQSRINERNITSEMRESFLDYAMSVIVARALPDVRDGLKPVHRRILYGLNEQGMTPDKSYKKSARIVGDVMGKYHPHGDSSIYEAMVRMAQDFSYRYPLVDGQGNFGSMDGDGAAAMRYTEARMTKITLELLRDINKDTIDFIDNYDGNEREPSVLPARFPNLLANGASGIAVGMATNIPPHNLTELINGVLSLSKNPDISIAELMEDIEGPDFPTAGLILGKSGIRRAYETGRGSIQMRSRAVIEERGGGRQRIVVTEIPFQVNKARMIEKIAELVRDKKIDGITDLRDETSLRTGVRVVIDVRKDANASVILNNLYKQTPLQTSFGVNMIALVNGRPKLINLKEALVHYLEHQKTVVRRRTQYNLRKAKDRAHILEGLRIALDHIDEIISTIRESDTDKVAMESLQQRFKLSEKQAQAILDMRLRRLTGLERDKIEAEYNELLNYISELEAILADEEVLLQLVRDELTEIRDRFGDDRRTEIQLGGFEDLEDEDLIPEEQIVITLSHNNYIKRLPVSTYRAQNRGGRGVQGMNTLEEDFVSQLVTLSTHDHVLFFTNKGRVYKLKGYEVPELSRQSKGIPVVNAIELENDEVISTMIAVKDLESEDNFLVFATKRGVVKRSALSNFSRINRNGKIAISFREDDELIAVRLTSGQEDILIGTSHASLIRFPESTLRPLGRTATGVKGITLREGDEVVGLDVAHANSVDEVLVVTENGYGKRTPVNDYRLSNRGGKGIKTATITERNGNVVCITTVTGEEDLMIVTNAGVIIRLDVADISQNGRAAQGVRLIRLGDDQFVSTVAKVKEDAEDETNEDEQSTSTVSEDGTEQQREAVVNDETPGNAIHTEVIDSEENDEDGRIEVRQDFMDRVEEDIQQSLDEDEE

Structure (SMILES): O=C(O)c1cn(C2CC2)c2cc(N3CCNCC3)c(F)cc2c1=O [CIPROFLOXACIN]
- MIC [1]: 2 µg/mL
- MIC [2]: 2 µg/mL
- MIC [3]: 1 µg/mL
- MIC [4]: 2 µg/mL (≈ 6.04 µM)
- MIC [5]: 0.125 µg/mL
- MIC [6]: 1 µg/mL (≈ 3.02 µM)
- MIC [7]: 0.5 µg/mL
- MIC [8]: 2 µg/mL
- MIC [9]: 8 µg/mL
- MIC [10]: 2 µg/mL

Structure (SMILES): CCn1cc(C(=O)O)c(=O)c2cc(F)c(N3CCN(CC(=O)c4nccs4)CC3)cc21
- Ratio [11]: 16
- MIC [1]: 4 µg/mL
- Ratio [12]: 4
- MIC [13]: 32 µg/mL
- MIC [14]: 4 µg/mL
- MIC [2]: 2 µg/mL
- MIC [3]: 2 µg/mL
- MIC [15]: 64 µg/mL
- MIC [16]: 16 µg/mL
- MIC [7]: 1 µg/mL
- MIC [8]: 32 µg/mL
- MIC [9]: 4 µg/mL
- MIC [10]: 2 µg/mL

Structure (SMILES): CCn1cc(C(=O)O)c(=O)c2cc(F)c(N3CCN(C/C(=N\OC)c4nccs4)CC3)cc21
- Activity [17]: inactive
- MIC [1]: 2 µg/mL
- Ratio [12]: 64
- MIC [13]: 0.25 µg/mL
- MIC [14]: 0.25 µg/mL
- MIC [2]: 4 µg/mL
- MIC [3]: 8 µg/mL
- MIC [15]: 256 µg/mL
- MIC [16]: 0.25 µg/mL
- MIC [7]: 0.25 µg/mL
- MIC [8]: 256 µg/mL
- MIC [9]: 0.25 µg/mL
- MIC [10]: 0.5 µg/mL

Structure (SMILES): C=CCO/N=C(\CN1CCN(c2cc3c(cc2F)c(=O)c(C(=O)O)cn3CC)CC1)c1nccs1
- Activity [17]: inactive
- MIC [1]: 0.25 µg/mL
- Ratio [12]: 64
- MIC [13]: 0.25 µg/mL
- MIC [14]: 0.25 µg/mL
- MIC [2]: 1 µg/mL
- MIC [3]: 4 µg/mL
- MIC [15]: 0.5 µg/mL
- MIC [16]: 0.25 µg/mL
- MIC [7]: 2 µg/mL
- MIC [8]: 256 µg/mL
- MIC [9]: 0.25 µg/mL
- MIC [10]: 0.5 µg/mL

Structure (SMILES): COC(=O)CO/N=C(\CN1CCN(c2cc3c(cc2F)c(=O)c(C(=O)O)cn3C2CC2)CC1)c1nccs1
- Activity [18]: Active
- MIC [19]: 0.25 µg/mL
- Activity [20]: Active
- FIC [21]: 0.5
- Activity [22]: inactive
- hemolysis at 4 h [23]: < 3%
- FIC [24]: 0.3125
- MIC [1]: 0.25 µg/mL
- Activity [25]: Active
- MIC [13]: 1 µg/mL
- hemolysis at 4 h, 64 times MIC [26]: < 5%
- Activity [27]: Active
- Activity [28]: Active
- MIC [14]: 0.25 µg/mL
- MIC [2]: 0.25 µg/mL
- Activity [29]: Active
- FIC [30]: 0.3125
- MIC [3]: 0.25 µg/mL
- MIC [31]: 0.125 µg/mL
- MIC [15]: 0.25 µg/mL
- Activity [32]: Active
- Activity [33]: inactive
- Activity [34]: Tde
- Activity [35]: Non-Toxic
- Activity [36]: > 90%
- Activity [37]: Dose-Dependent Effect
- MIC [16]: 0.25 µg/mL
- Activity [38]: Active
- Activity [39]: Active
- Activity [40]: Active
- Activity [41]: Active
- MIC [7]: 0.25 µg/mL
- MIC [8]: 0.25 µg/mL
- Activity [42]: Active
- MIC [43]: 0.0625 µg/mL
- MIC [9]: 0.25 µg/mL
- MIC [10]: 0.25 µg/mL
- Activity [44]: Active
- FIC [45]: 1.5
- MIC [46]: 0.0625 µg/mL
